Reference: paper PMC11520665 (Critical Care, 2024)

Test: Safety: treatment-emergent adverse events
Format: in vivo, patients (adults)
Settings: safety population
How it was run: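 Post-hoc pooled data from two randomised, double-blind, double-dummy trials. The safety population was adults in the ICU at randomisation who received ≥1 dose. Dosing was IV test compound weekly (400 mg Day 1, 200 mg Day 8, optional later 200 mg) or IV comparator echinocandin daily (70 mg Day 1, then 50 mg/day). TEAEs ran from dosing to follow-up, coded MedDRA 23.0, graded mild/moderate/severe, and summarised descriptively.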

[1] = ICU at randomisation, n=46 rezafungin, n=67 caspofungin
[2] = ICU at randomisation, number of events per severity

Caspofungin
TEAE: Abdominal abscess, patients [1]: 4 (6.0) n (%)
TEAE: Abdominal pain, patients [1]: 4 (6.0) n (%)
TEAE: Acidosis, patients [1]: 4 (6.0) n (%)
TEAE: Acute kidney injury, patients [1]: 4 (6.0) n (%)
TEAE: Anaemia, patients [1]: 7 (10.4) n (%)
TEAE: Atrial fibrillation, patients [1]: 3 (4.5) n (%)
TEAE: Bradycardia, patients [1]: 5 (7.5) n (%)
TEAE: Constipation, patients [1]: 4 (6.0) n (%)
TEAE: Decubitus ulcer, patients [1]: 5 (7.5) n (%)
TEAE: Deep vein thrombosis, patients [1]: 4 (6.0) n (%)
TEAE: Diarrhoea, patients [1]: 7 (10.4) n (%)
TEAE: Dyspnoea, patients [1]: 4 (6.0) n (%)
TEAE: Fluid overload, patients [1]: 2 (3.0) n (%)
TEAE: Hyperkalaemia, patients [1]: 5 (7.5) n (%)
TEAE: Hypertension, patients [1]: 3 (4.5) n (%)
TEAE: Hypokalaemia, patients [1]: 10 (14.9) n (%)
TEAE: Hypotension, patients [1]: 6 (9.0) n (%)
TEAE: Insomnia, patients [1]: 2 (3.0) n (%)
TEAE: Multiple organ dysfunction syndrome, patients [1]: 3 (4.5) n (%)
TEAE: Nausea, patients [1]: 4 (6.0) n (%)
TEAE: Peripheral oedema, patients [1]: 2 (3.0) n (%)
TEAE: Pleural effusion, patients [1]: 4 (6.0) n (%)
TEAE: Pneumonia, patients [1]: 2 (3.0) n (%)
TEAE: Pneumothorax, patients [1]: 4 (6.0) n (%)
TEAE: Pyrexia, patients [1]: 6 (9.0) n (%)
TEAE: Respiratory failure, patients [1]: 4 (6.0) n (%)
TEAE: Sepsis, patients [1]: 3 (4.5) n (%)
TEAE: Septic shock, patients [1]: 7 (10.4) n (%)
TEAE: Vomiting, patients [1]: 3 (4.5) n (%)
≥ 1 TEAE [1]: 54 (80.6) n (%)
≥ 1 TEAE leading to study/drug discontinuation [1]: 20 (29.9) n (%)
≥ 1 serious TEAE [1]: 38 (56.7) n (%)
≥ 1 study drug-related TEAE [1]: 11 (16.4) n (%)
≥ 1 study drug-related TEAE leading to study/drug discontinuation [1]: 2 (3.0) n (%)
≥ 1 study drug-related serious TEAE [1]: 4 (6.0) n (%)
TEAE: Abdominal abscess, event severity (n): mild/moderate/severe [2]: 0/0/4
TEAE: Abdominal pain, event severity (n): mild/moderate/severe [2]: 3/0/1
TEAE: Acidosis, event severity (n): mild/moderate/severe [2]: 2/2/0
TEAE: Acute kidney injury, event severity (n): mild/moderate/severe [2]: 1/1/2
TEAE: Anaemia, event severity (n): mild/moderate/severe [2]: 3/4/0
TEAE: Atrial fibrillation, event severity (n): mild/moderate/severe [2]: 1/2/0
TEAE: Bradycardia, event severity (n): mild/moderate/severe [2]: 2/3/0
TEAE: Constipation, event severity (n): mild/moderate/severe [2]: 3/1/0
TEAE: Decubitus ulcer, event severity (n): mild/moderate/severe [2]: 2/2/1
TEAE: Deep vein thrombosis, event severity (n): mild/moderate/severe [2]: 1/3/0
TEAE: Diarrhoea, event severity (n): mild/moderate/severe [2]: 4/3/0
TEAE: Dyspnoea, event severity (n): mild/moderate/severe [2]: 1/2/1
TEAE: Fluid overload, event severity (n): mild/moderate/severe [2]: 1/1/0
TEAE: Hyperkalaemia, event severity (n): mild/moderate/severe [2]: 2/2/1
TEAE: Hypertension, event severity (n): mild/moderate/severe [2]: 2/0/1
TEAE: Hypokalaemia, event severity (n): mild/moderate/severe [2]: 8/2/0
TEAE: Hypotension, event severity (n): mild/moderate/severe [2]: 3/3/1
TEAE: Insomnia, event severity (n): mild/moderate/severe [2]: 1/1/0
TEAE: Multiple organ dysfunction syndrome, event severity (n): mild/moderate/severe [2]: 0/0/3
TEAE: Nausea, event severity (n): mild/moderate/severe [2]: 1/3/0
TEAE: Peripheral oedema, event severity (n): mild/moderate/severe [2]: 1/1/0
TEAE: Pleural effusion, event severity (n): mild/moderate/severe [2]: 1/3/0
TEAE: Pneumonia, event severity (n): mild/moderate/severe [2]: 1/1/0
TEAE: Pneumothorax, event severity (n): mild/moderate/severe [2]: 1/3/0
TEAE: Pyrexia, event severity (n): mild/moderate/severe [2]: 5/1/0
TEAE: Respiratory failure, event severity (n): mild/moderate/severe [2]: 0/0/4
TEAE: Sepsis, event severity (n): mild/moderate/severe [2]: 0/0/3
TEAE: Septic shock, event severity (n): mild/moderate/severe [2]: 0/0/7
TEAE: Vomiting, event severity (n): mild/moderate/severe [2]: 2/1/0
Study drug-related serious TEAEs, events (each event n = 1): ventricular tachycardia, rectal haemorrhage, hypertransaminasaemia, and anaphylactic shock
Study drug-related TEAEs that led to study discontinuation, events (two patients): ventricular tachycardia and anaphylactic shock
